Source: ChEMBL document CHEMBL1140339, “Spiro and dispiro-1,2,4-trioxolanes as antimalarial peroxides: charting a workable structure-activity relationship using simple prototypes” (J Med Chem, 2005)
Converted amounts (≈) assume the structure as drawn.

How the values were obtained:
[1] = test system: Mus musculus; assay: Antimalarial activity (100 mg/kg, peroral) given 1 day post infection of mice (Mus musculus) with Plasmodium berghei is its ability to reduce parasitaemia on day 3 post infection; assay type: functional
Method in brief: (§1)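 P. berghei-infected MORO mice, groups of three, treated 1 day postinfection with a single dose (100 or 10 mg/kg, po or sc) dissolved or suspended in 3% ethanol/7% Tween-80. Activity is percent reduction in parasitemia on day 3 postinfection versus untreated controls. Survival time is compared with an untreated control group. Individual measurements generally differed by less than 10%.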

[2] = test system: Mus musculus; assay: Antimalarial activity (100 mg/kg, subcutaneously) given 1 day post infection of mice (Mus musculus) with Plasmodium berghei is its ability to reduce parasitemia on day 3 post infection; assay type: functional; method in brief: as §1
[3] = test system: Plasmodium falciparum; assay: In vitro inhibition of chloroquine-resistant Plasmodium falciparum K1; assay type: functional, organism-based
[4] = test system: Plasmodium falciparum; assay: In vitro inhibition of chloroquine-sensitive Plasmodium falciparum NF54; assay type: functional, organism-based
[5] = test system: Mus musculus; assay: Survival of mice to 30-day postinfection with Plasmodium berghei upon 100 mg/kg peroral dose was determined; assay type: functional; details: route oral; method in brief: as §1
[6] = test system: Mus musculus; assay: Survival of mice to 30-day postinfection with Plasmodium berghei upon 100 mg/kg upon subcutaneous dose was determined; assay type: functional; method in brief: as §1
[7] = test system: Mus musculus; assay: Antimalarial activity (10 mg/kg, peroral) given 1 day post infection of mice (Mus musculus) with Plasmodium berghei is its ability to reduce parasitaemia on day 3 post infection; assay type: functional; method in brief: as §1
[8] = test system: Mus musculus; assay: Antimalarial activity (10 mg/kg, subcutaneously) given 1 day post infection of mice (Mus musculus) with Plasmodium berghei is its ability to reduce parasitemia on day 3 post infection; assay type: functional; method in brief: as §1
[9] = test system: Mus musculus; assay: Survival of mice to 30-day postinfection with Plasmodium berghei upon 10 mg/kg peroral dose was determined; assay type: functional; details: route oral; method in brief: as §1
[10] = test system: Mus musculus; assay: Survival of mice to 30-day postinfection with Plasmodium berghei upon 10 mg/kg upon subcutaneous dose was determined; assay type: functional; method in brief: as §1
[11] = test system: Mus musculus; assay: Effective dose required to reduce the parasitemia in mice when compound administered with SSV after 3 day postinfection; assay type: functional
[12] = test system: Mus musculus; assay: Effective dose required to reduce the parasitemia in mice when compound administered with Tween-80 after 3 day postinfection; assay type: functional
[13] = organism: Mus musculus; assay: Effective dose required to reduce the parasitemia in mice by suppressive test after 4 day postinfection; assay type: functional
Method in brief: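 Peters 4-day suppressive test in P. berghei-infected mice with multiple daily oral doses. ED50/ED90 are given in (mg/kg)/day.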

[14] = test system: Mus musculus; assay: Survival of mice to 30-day postinfection with Plasmodium berghei upon 10 mg/kg upon peroral dose was determined; assay type: functional; details: route oral; method in brief: as §1
[15] = Volume distribution after intravenous administration of 20 mg/kg; details: rat, in vivo
[16] = Plasma half life period after intravenous administration ( 20 mg/kg); details: rat, in vivo

Row | Compound | Reduction [1] [%] | Reduction [2] [%] | IC50 [3] [µg/mL] | IC50 [4] [µg/mL] | Survival [5] [days] | Survival [6] [days] | Reduction [7] [%] | Reduction [8] [%] | Survival [9] [days] | Survival [10] [days] | further results
1 | C1CCC2(CC1)OOC1(CCCCC1)O2 | 0 | 0 | 0.1 (≈ 0.471 µM) | 0.504 (≈ 2.37 µM) | 5.3 | 5.3 |  |  |  |  | 
2 | c1ccc(C2CCC3(CC2)OOC2(O3)C3CCCC2CCC3)cc1 (stereo unspecified) |  |  | > 0.1 | > 0.1 |  |  | 0 | 0 | 5 | 5 | 
3 | CC1(C)COC2(CCC3(CC2)OOC2(O3)C3CCCC2CCC3)OC1 (stereo unspecified) |  |  | 0.041 (≈ 0.116 µM) | 0.049 (≈ 0.139 µM) |  |  | 1 | 6 | 5 | 5.3 | 
4 | CC(C)(C)C1CCC2(CC1)OOC1(O2)C2CC3CC(C2)CC1C3 (stereo unspecified) |  |  | 0.063 (≈ 0.197 µM) | 0.084 (≈ 0.262 µM) |  |  | 0 | 0 | 5 | 5.3 | 
5 | c1ccc(CC2(Cc3ccccc3)OOC3(O2)C2CC4CC(C2)CC3C4)cc1 (stereo unspecified) |  |  | 0.0031 (≈ 0.00823 µM) | 0.003 (≈ 0.00797 µM) |  |  | 88 | 99.7 | 6.7 | 8 | 
6 | C1CCC2(CC1)COC1(O2)C2CC3CC(C2)CC1C3 (stereo unspecified) | 0 | 0 | > 1 | > 1 | 5.6 | 5.6 |  |  |  |  | 
7 | C[C@@H]1CC[C@H]2[C@@H](C)C(=O)O[C@@H]3O[C@@]4(C)CC[C@@H]1[C@]32OO4 [ARTEMISININ] | 98 | >99.99 | 0.0016 (≈ 0.00567 µM) |  |  | 14 |  |  |  |  | 
8 | C1CCCCCC2(CCCCC1)OOC1(O2)C2CC3CC(C2)CC1C3 (stereo unspecified) |  |  |  |  |  | 7 |  | 90 | 7.4 |  | 
9 | CC(C)(C)C1CCC2(CC1)OOC1(CCC(c3ccccc3)CC1)O2 (stereo unspecified) |  |  | 0.077 (≈ 0.224 µM) | 0.062 (≈ 0.18 µM) |  |  |  |  | 0 |  | 
10 | C1C2CC3CC1CC(C2)C31OOC2(O1)C1CC3CC(C1)CC2C3 (stereo unspecified) | 0 | 0 | 0.95 (≈ 3 µM) | 0.779 (≈ 2.46 µM) | 5.3 | 5.3 |  |  |  |  | 
11 | CCN(CC)CCCC(C)Nc1ccnc2cc(Cl)ccc12 (stereo unspecified) [CHLOROQUINE] |  |  |  |  |  |  |  |  |  |  | ED50 [11]: 1.9 (mg/kg)/day; ED90 [11]: 4.2 (mg/kg)/day
12 | O=C1CCC2(CC1)OOC1(O2)C2CC3CC(C2)CC1C3 (stereo unspecified) | >99.99 | >99.99 | 0.00048 (≈ 0.00172 µM) | 0.00073 (≈ 0.00262 µM) | 10.7 | 30 | 94 | 99.7 |  | 8.6 | ED50 [12]: 3.5 (mg/kg)/day; ED90 [12]: 7 (mg/kg)/day; ED50 [11]: 8.7 (mg/kg)/day; ED90 [11]: 12 (mg/kg)/day; ED50 [13]: 1.5 (mg/kg)/day; ED90 [13]: 6.1 (mg/kg)/day; Survival [14]: 7.1 days; Vd [15]: 12 L/kg; T1/2 [16]: 1.95 h
13 | O=C1CCC2(CC1)OOC1(CCCCC1)O2 | 0 | 0 | 0.015 (≈ 0.0663 µM) | 0.039 (≈ 0.172 µM) | 5 | 5 |  |  |  |  | 
14 | CCCC1CCC2(CC1)OOC1(O2)C2CC3CC(C2)CC1C3 (stereo unspecified) |  |  | 0.0011 (≈ 0.00359 µM) | 0.0021 (≈ 0.00685 µM) |  |  |  |  | 8.4 | 16.5 | 
15 | O=S1(=O)CCC2(CC1)OOC1(O2)C2CC3CC(C2)CC1C3 (stereo unspecified) |  |  |  |  |  |  | 77 | 97 | 7 | 7.3 | 
